These results are taken from PubChem BioAssay AID1296 (Columbia University Molecular Screening Center, 2008).

Screen size: about 130,000 compounds; about 1,000 (0.77%) were called active. About 1% were inconclusive and are not listed. This is one part of a sample in which actives are shown more often than they occur.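 The calls were made as follows: active = activation at 2 µM above a set limit, confirmed on inspection of the cell images; inconclusive = above the set limit but not confirmed on image inspection; inactive = the rest.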

The experiment can be described thus: activators of insulin promoter-driven GFP, primary screen, imaging, TRM-6 cells, eGFP reporter, cell count (AID 1296).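 As to activation: share of cells whose green reporter signal exceeds an intensity cutoff.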 To be noted: at 2 µM; activation: stronger effect = higher value; normalized cell count: measured here: cell count (toxicity). The method in brief: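 System: human fetal islet-derived TRM-6 cells with tamoxifen-inducible insulin promoter–eGFP reporter; input: seeding density of 1,000 cells per well; buffer or medium: Low-glucose (5.5 mM) medium with tamoxifen; incubation: compound exposure 48 h, 37 °C; measured by: high-content imaging of fixed cells with Hoechst nuclear stain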
In the case of `CC[N+]1(C)CCCC(OC(=O)C(O)(c2ccccc2)c2ccccc2)C1` (stereo not given), the activation was 295% (active) and the normalized cell count worked out at 82%.
In the same order, the values of `CC(=O)c1c(C)n(C(C)C)c2ccc(O)cc12` are 269% (inactive) and 65.5%.
In the same order, the values of `O=C(COC(=O)c1ccccc1)Nc1ccc(Cl)cc1C(=O)c1ccccc1` are -3.33% (inactive) and 106%.
In the same order, the values of `C[N+]1(C)CCOC(O)(c2ccc(-c3ccc(C4(O)C[N+](C)(C)CCO4)cc3)cc2)C1` (stereo not given) are -9.52% (inactive) and 86.4%.
In the case of `CC(=O)c1ccc(OC(NC(=O)Cc2ccccc2)C(Cl)(Cl)Cl)cc1` (stereo not given), the activation was 6.45% (inactive) and the normalized cell count stood at 137%.
In the same order, the values of `CC(=O)c1c(O)n(C2CCCCCC2)c(=O)[nH]c1=O` are 146% (active) and 160%.
In the same order, the values of `O=[N+]([O-])c1ccc(C2C3C(c4ccccc4)=NC4(CCCCC4)N32)cc1` (stereo not given) are -4.54% (inactive) and 112%.
On to `Cc1ccc(N2C(=O)NC(=O)C(CCc3ccncc3)(Cc3cccc(Cl)c3Cl)C2=O)cc1` (stereo not given), for which the activation is 169% (inactive) and the normalized cell count was 113%.
The like results for `CC1=CC(=Cc2sc3ccccc3[n+]2C)C=C(C)O1` were, in that order, 456% (active) and 88.8%.
In the same order, the values of `O=C(CN1CCCC1=O)NCCc1ccccc1` are -2.56% (inactive) and 176%.
In the same order, the values of `CCOC(=O)c1c(-c2ccccc2)oc2ccc(OC(=O)N(C)C)cc12` are -72.7% (inactive) and 171%.
On to `CCOCCc1c(O)[nH]c(=S)[nH]c1=O`, for which the activation is 0% (inactive) and the normalized cell count came out at 137%.
In the case of `COC(=O)CN1C(=O)C2(C(C(=O)OC)=C(N)Oc3ccccc32)C2=C1CC(C)(C)CC2=O` (stereo not given), the activation is -6.67% (inactive) and the normalized cell count was 84.7%.
In the same order, the values of `O=C(COc1ccc2ccccc2c1)N1CCN(Cc2ccncc2)CC1` are 1.82% (inactive) and 106%.
In the case of `Cc1nn(Cc2ccccc2Cl)c(Cl)c1C(=O)OC(C(=O)NC(N)=O)C(C)C` (stereo not given), the activation was 6.67% (inactive) and the normalized cell count worked out at 71.1%.
